Results: ChEMBL document CHEMBL2029228, “Antimalarial activity of 9a-N substituted 15-membered azalides with improved in vitro and in vivo activity over azithromycin” (J Med Chem, 2012)
Calls of active or inactive are those of the source. The rule behind the calls is not given here.

Key:
[1] = Oral bioavailability in CD1 mouse at 25 mg/kg; format: ADME, organism-based; settings: in vivo
Summary of the method: (§1)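 Male CD-1 mice (N = 3 per route) dosed IV at 5 mg/kg or orally at 25 mg/kg while fasted, mostly in saline (2.5 mg/mL). Tail-vein blood taken up to 24 h, cardiac puncture at 30 h. Samples hemolyzed, protein-precipitated with acetonitrile plus internal standard, analysed by positive ESI LC-MS/MS.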

[2] = test system: Plasmodium berghei; assay: Antimalarial activity against Plasmodium berghei KBG173 infected in mouse assessed as cured mouse at 5 mg/kg, iv BID administered on day 3, 4 and 5 post infection measured up to day 31; format: functional, organism-based; set-up: dose 5 mg/kg
Summary of the method: (§2)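 Male mice (24–30 g) inoculated intraperitoneally with 5 × 10⁶ P. berghei KBG-173-infected erythrocytes; parasitemia about 1.0–3.7% by day 3. Dosing twice daily on days 3–5 postinfection. Blood smears negative on day 31 counted as cured, scored as cured/total mice (5 per dose). Mice losing ≥20% body weight sacrificed.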

[3] = test system: Plasmodium berghei; assay: Antimalarial activity against Plasmodium berghei KBG173 infected in mouse assessed as mouse survival time at 5 mg/kg, iv BID administered on day 3, 4 and 5 post infection; format: functional
Summary of the method: (§3)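 Male mice (24−30 g) inoculated intraperitoneally with 5 × 10⁶ P. berghei KBG-173-infected erythrocytes; parasitemia 1.0–3.7% by day 3. IV dosing twice daily on days 3, 4 and 5 post-infection. Read-out is the survival time of the last animal alive. Mice blood-smear negative on day 31 counted as cured; mice losing ≥20% body weight sacrificed.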

[4] = test system: HepG2; assay: Cytotoxicity against human HepG2 cells after 24 hrs by MTS assay; format: cell-based; settings: HepG2, 24 h
Summary of the method: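 HepG2 cells kept in RPMI 1640 with 10% FBS plus antibiotics at 37 °C, 5% CO₂. 50 000 cells per well exposed to 10 two-fold serial dilutions for 24 h. MTS reagent then added for 2 h more, absorbance read at 490 nm, IC50 derived.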

[5] = Fraction unbound in CD1 mouse plasma at 5 mg/kg, iv; format: ADME, organism-based; set-up: dose 5 mg/kg, route intravenous
Summary of the method: (§4)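 Fraction unbound measured in mouse plasma by ultrafiltration at 1 μg/mL. Unbound clearance = blood clearance/fu, assuming blood/plasma ratio of 1. Blood clearance comes from male CD-1 mice dosed IV at 5 mg/kg, with tail-vein sampling up to 24 h and LC-MS/MS analysis.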

[6] = test system: Mus musculus; assay: (§5) Half life in CD1 mouse at 5 mg/kg, iv; format: ADME, organism-based; set-up: dose 5 mg/kg, route intravenous; settings: mouse, in vivo; summary of the method: as §1
[7] = test system: Mus musculus; assay: Unbound clearance in CD1 mouse at 5 mg/kg, iv; format: ADME, organism-based; set-up: dose 5 mg/kg, route intravenous; settings: in vivo; summary of the method: as §4
[8] = Clearance at steady state in CD1 mouse at 5 mg/kg, iv; format: ADME, organism-based; set-up: dose 5 mg/kg, route intravenous; settings: in vivo, read-out: CLss; summary of the method: as §1
[9] = test system: Plasmodium berghei; assay: Antimalarial activity against Plasmodium berghei KBG173 infected in mouse assessed as decrease in parasitemia at 10 mg/kg, iv BID administered on day 3, 4 and 5 post infection measured on day 31 relative to control; format: functional, organism-based; set-up: dose 10 mg/kg; summary of the method: as §2
[10] = test system: Plasmodium berghei; assay: Antimalarial activity against Plasmodium berghei KBG173 infected in mouse assessed as mouse survival time at 15 mg/kg, iv BID administered on day 3, 4 and 5 post infection; format: functional; summary of the method: as §3
[11] = Volume of distribution at steady state in CD1 mouse at 5 mg/kg, iv; format: ADME, organism-based; set-up: dose 5 mg/kg, route intravenous; settings: in vivo, read-out: Vdss; summary of the method: as §1
[12] = test system: Plasmodium berghei; assay: Antimalarial activity against Plasmodium berghei KBG173 infected in mouse assessed as cured mouse at 15 mg/kg, iv BID administered on day 3, 4 and 5 post infection measured up to day 31; format: functional, organism-based; set-up: dose 15 mg/kg; summary of the method: as §2
[13] = test system: Plasmodium berghei; assay: Antimalarial activity against Plasmodium berghei KBG173 infected in mouse assessed as decrease in parasitemia at 2.5 mg/kg, iv BID administered on day 3, 4 and 5 post infection measured on day 31 relative to control; format: functional, organism-based; set-up: dose 2.5 mg/kg; summary of the method: as §2
[14] = test system: Plasmodium berghei; assay: Antimalarial activity against Plasmodium berghei KBG173 infected in mouse assessed as decrease in parasitemia at 5 mg/kg, iv BID administered on day 3, 4 and 5 post infection measured on day 31 relative to control; format: functional, organism-based; set-up: dose 5 mg/kg; summary of the method: as §2
[15] = test system: Plasmodium berghei; assay: Antimalarial activity against Plasmodium berghei KBG173 infected in mouse assessed as decrease in parasitemia at 5 mg/kg, ip BID administered on day 3, 4 and 5 post infection measured on day 31 relative to control; format: functional, organism-based; set-up: dose 5 mg/kg; summary of the method: as §2
[16] = test system: Plasmodium berghei; assay: Antimalarial activity against Plasmodium berghei KBG173 infected in mouse assessed as decrease in parasitemia at 1.25 mg/kg, ip BID administered on day 3, 4 and 5 post infection measured on day 31 relative to control; format: functional, organism-based; set-up: dose 1.25 mg/kg; summary of the method: as §2
[17] = test system: Plasmodium berghei; assay: Antimalarial activity against Plasmodium berghei KBG173 infected in mouse assessed as decrease in parasitemia at 2.5 mg/kg, ip BID administered on day 3, 4 and 5 post infection measured on day 31 relative to control; format: functional, organism-based; set-up: dose 2.5 mg/kg; summary of the method: as §2
[18] = test system: Plasmodium berghei; assay: Antimalarial activity against Plasmodium berghei KBG173 infected in mouse assessed as decrease in parasitemia at 1.25 mg/kg, iv BID administered on day 3, 4 and 5 post infection measured on day 31 relative to control; format: functional, organism-based; set-up: dose 1.25 mg/kg; summary of the method: as §2
[19] = Plasma protein binding in mouse at 1 ug/ml after 30 mins; format: ADME, cell-free; settings: read-out: PPB (converted)
Summary of the method: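 Ultrafiltration on mouse plasma preincubated 15 min at 37 °C, compound spiked to 1 μg/mL final. Aliquots taken at 0 and 15 min, remainder spun through a 10 kDa filter for 30 min at 37 °C, 2850 g. Filtrate deproteinized and analysed by LC-MS/MS.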

[20] = test system: Liver; assay: Intrinsic clearance in mouse liver microsomes assessed per gram of liver at 1 uM after 60 mins at pH 7.4 by LC-MS/MS analysis; format: ADME, Microsome; settings: pH 7.4, 1 h
Summary of the method: (§6)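 Liver microsomes (0.5 mg protein/mL) in 50 mM potassium phosphate pH 7.4 with 1.0 μM compound at 37 °C for 60 min. Reaction started with NADP/glucose-6-phosphate/MgCl₂/G6PDH cofactor mix; solvent 1% final. LC-MS/MS read-out. CLi from first-order elimination constant by nonlinear regression, corrected for incubation volume, assuming 52.5 mg microsomal protein/g liver.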

[21] = test system: Liver microsomes; assay: Intrinsic clearance in human liver microsomes assessed per gram of liver at 1 uM after 60 mins at pH 7.4 by LC-MS/MS analysis; format: ADME, Microsome; settings: pH 7.4, 1 h; summary of the method: as §6
[22] = as §5; format: ADME, organism-based; set-up: dose 5 mg/kg, route intravenous; settings: CD1, mouse, in vivo; summary of the method: as §1
[23] = test system: Plasmodium falciparum; assay: Antimalarial activity against mefloquine-resistant Plasmodium falciparum TM91C235 assessed as [3H]hypoxanthine incorporation after 48 hrs; format: functional, organism-based
Summary of the method: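 Tritiated hypoxanthine incorporation assay (Desjardins method, Milhous modification) with 48 h drug exposure. Uses P. falciparum clone TM91C235 (Southeast Asian, mefloquine-resistant). Compounds 2-fold diluted over 11 concentrations. IC50 derived by nonlinear logistic dose-response fitting, averaged where multiple runs were done.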

[24] = test system: Liver microsomes; assay: Intrinsic clearance in rat liver microsomes assessed per gram of liver at 1 uM after 60 mins at pH 7.4 by LC-MS/MS analysis; format: ADME, Microsome; settings: pH 7.4, 1 h; summary of the method: as §6
[25] = test system: Plasmodium berghei; assay: Antimalarial activity against Plasmodium berghei KBG173 infected in mouse assessed as increase in mouse survival time at 5 mg/kg, iv BID administered on day 3, 4 and 5 post infection relative to azithromycin; format: functional; summary of the method: as §3
[26] = test system: Plasmodium berghei; assay: Antimalarial activity against Plasmodium berghei KBG173 infected in mouse assessed as decrease in parasitemia at 20 mg/kg, ip BID administered on day 3, 4 and 5 post infection measured on day 31 relative to control; format: functional, organism-based; set-up: dose 20 mg/kg; summary of the method: as §2
[27] = test system: Plasmodium berghei; assay: Antimalarial activity against Plasmodium berghei KBG173 infected in mouse assessed as decrease in parasitemia at 15 mg/kg, iv BID administered on day 3, 4 and 5 post infection measured on day 31 relative to control; format: functional, organism-based; set-up: dose 15 mg/kg; summary of the method: as §2
[28] = test system: Plasmodium berghei; assay: Antimalarial activity against Plasmodium berghei KBG173 infected in mouse assessed as decrease in parasitemia at 20 mg/kg, iv BID administered on day 3, 4 and 5 post infection measured on day 31 relative to control; format: functional, organism-based; set-up: dose 20 mg/kg; summary of the method: as §2
[29] = test system: Plasmodium berghei; assay: Antimalarial activity against Plasmodium berghei KBG173 infected in mouse assessed as decrease in parasitemia at 10 mg/kg, ip BID administered on day 3, 4 and 5 post infection measured on day 31 relative to control; format: functional, organism-based; set-up: dose 10 mg/kg; summary of the method: as §2

Compound | bioavailability [1] | Activity [2] | IC50 [4] | fraction unbound [5] | CL free [7] | clearance [8] | Vd [11] | fraction unbound at 0.5 h, 1 ug/ml [19] | CLint [21] | half-life [22] | IC50 [23] | Survival [25] | other results
CC[C@H]1OC(=O)[C@H](C)[C@@H](O[C@H]2C[C@@](C)(OC)[C@@H](O)[C@H](C)O2)[C@H](C)[C@@H](O[C@@H]2O[C@H](C)C[C@H](N(C)C)[C@H]2O)[C@](C)(O)C[C@@H](C)CN(C)[C@H](C)[C@@H](O)[C@]1(C)O [AZITHROMYCIN] | 72% | inactive | > 50 µM | 0.69 | 1.39 L/h/kg | 0.96 L/h/kg | 8.8 L/kg |  |  |  |  |  | Survival [3]: 17 days; t1/2 [6]: 8.3 h; Activity [9]: inactive; Survival [10]: 19 days; Activity [12]: inactive
CCN(CC)CCCC(C)Nc1ccnc2cc(Cl)ccc12 (configuration not stated) |  |  |  |  |  |  |  |  |  |  |  |  | Activity [13]: inactive; Activity [14]: inactive; Activity [15]: inactive; Activity [16]: inactive; Activity [17]: inactive; Activity [18]: inactive
CC[C@H]1OC(=O)[C@H](C)[C@@H](O[C@H]2C[C@@](C)(OC)[C@@H](O)[C@H](C)O2)[C@H](C)[C@@H](O[C@@H]2O[C@H](C)C[C@H](N(C)C)[C@H]2O)[C@](C)(O)C[C@@H](C)CN(CCCNCc2ccnc3ccccc23)[C@H](C)[C@@H](O)[C@]1(C)O | 19.5% |  | > 50 µM | 0.57 | 1.08 L/h/kg | 0.612 L/h/kg | 4.9 L/kg | 0.57 | < 0.6 mL/min/g | 8.7 h | 0.165 µM | 3 days | CLint [20]: < 0.6 mL/min/g; CLint [24]: < 0.6 mL/min/g
CC[C@H]1OC(=O)[C@H](C)[C@@H](O[C@H]2C[C@@](C)(OC)[C@@H](O)[C@H](C)O2)[C@H](C)[C@@H](O[C@@H]2O[C@H](C)C[C@H](N(C)C)[C@H]2O)[C@](C)(O)C[C@@H](C)CN(CCC(=O)N[C@H](C)c2cccc3ccccc23)[C@H](C)[C@@H](O)[C@]1(C)O | 23.6% |  | > 30 µM | 0.13 | 4.86 L/h/kg | 0.63 L/h/kg | 7.8 L/kg | 0.13 | 1.8 mL/min/g | 16.5 h | 0.095 µM | -9 days | 
CC[C@H]1OC(=O)[C@H](C)[C@@H](O[C@H]2C[C@@](C)(OC)[C@@H](O)[C@H](C)O2)[C@H](C)[C@@H](O[C@@H]2O[C@H](C)C[C@H](N(C)C)[C@H]2O)[C@](C)(O)C[C@@H](C)CN(CCCNc2ccnc3cc(Cl)ccc23)[C@H](C)[C@@H](O)[C@]1(C)O |  | inactive |  |  |  |  |  |  |  |  |  |  | Activity [26]: Active; Activity [27]: Active; Activity [28]: Active; Activity [29]: inactive
